Measured values as given in ChEMBL document CHEMBL4118110, “The identification of inhibitory compounds of Rickettsia prowazekii methionine aminopeptidase for antibacterial applications” (Bioorg Med Chem Lett, 2018).

Test: Inhibition of Rickettsia prowazekii N-terminal His6-tagged methionine aminopeptidase 1 expressed in Escherichia coli DLB3 Rosetta cells at 10 uM using Met-AMC as substrate preincubated for 1 hr followed by 30 mins incubation after substrate addition measured after 90 mins in presence of MnCl2 by fluorescence assay relative to control
Summary of the method: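 Recombinant R. prowazekii MetAP with Mn(II) as the metal cofactor. Met-AMC substrate; release of free AMC is followed by fluorescence (excitation 360 nm, emission 460 nm). Activity is the slope of fluorescence versus time, compared with an uninhibited control.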
In the case of Nc1nnc(SCc2cccc(Cl)c2)[nH]1, the inhibition is reported as 1 to 23%.
Compound O=c1c2ccc(-c3ccccn3)nc2[nH]n1-c1ccccc1 has an inhibition of 1 to 55%.
In the case of O=C(O)c1cc(-c2ccccn2)nc2ccccc12, the inhibition is reported as 37 to 55%.
Compound Nc1cccc2c(-c3cccnc3)n[nH]c12 has an inhibition of 16 to 21%.
Work on Cc1ccc2nc(-c3ccccn3)c(C(=O)O)cc2c1 yielded an inhibition of 1 to 13%.
Compound Cc1c(C(=O)O)sc2ncn(C3CCCC3)c(=O)c12 has an inhibition of 20 to 26%.
C=C(C)Cn1cnc2sc(C(=O)O)c(C)c2c1=O gave an inhibition of 8 to 33%.
COc1ccc(Cl)cc1-c1nnc(S)[nH]1 showed an inhibition of 20 to 65%.
Work on O=C(O)c1ccc(-c2ccc(Cl)c(Cl)c2)o1 yielded an inhibition of 46 to 51%.
Cc1c(Cl)cccc1NC(=O)CSc1nnc[nH]1 gave an inhibition of 22 to 62%.
For O=C(O)c1cnc2ccccc2c1O, the inhibition was 13 to 55%.
CC(=O)Nc1ccc(C(=O)CSc2nnc(C)[nH]2)cc1 showed an inhibition of 1 to 39%.
Compound N#Cc1cccc(NCc2ccc(O)c3ncccc23)c1 has an inhibition of 1 to 5%.
Work on O=C(O)c1ccc(Cn2cnc3ccccc32)o1 yielded an inhibition of 9 to 23%.
For CC(=O)c1c(O)nc2ccccn12, the inhibition was 16 to 43%.
COc1cccc(C(=O)Nc2ccsc2C(=O)O)c1 gave an inhibition of 1 to 32%.
With c1ccn2c(C3CCCN3)nnc2c1 (stereo not given) the inhibition was 2 to 51%.
COCc1nc(=O)c2c(C)c(C(=O)O)sc2[nH]1 showed an inhibition of 2 to 48%.
Work on Nc1n[nH]c(SCC(=O)c2cc3ccccc3o2)n1 yielded an inhibition of 21 to 28%.
Work on Cc1c(C(=O)O)sc2nc(C)n(C)c(=O)c12 yielded an inhibition of 22 to 34%.
Cc1ccc(OCCCSc2n[nH]c(N)n2)cc1 gave an inhibition of 42 to 51%.
O=C(O)c1ccc(C2=NCc3ccccc3N2)o1 showed an inhibition of 7 to 63%.
With COc1ccccc1C1CC(c2cc(F)ccc2O)=NN1 (stereo not given) the inhibition was 1 to 57%.
For Nc1ccncc1-c1ccc(C(=O)O)s1, the inhibition was 12 to 58%.
O=C(NCCCCl)C(=O)NCCCCl gave an inhibition of 8 to 43%.
c1ccc2[nH]c(C3CCCN3)nc2c1 (stereo not given) showed an inhibition of 6 to 23%.
O=C(O)C1Cc2c([nH]c3ccccc23)CN1 (stereo not given) showed an inhibition of 17 to 19%.
Compound Nc1n[nH]c(SCc2ccccc2Cl)n1 has an inhibition of 24 to 34%.
Work on CC(C)Oc1ccc(CCSc2nnc(N)[nH]2)cc1 yielded an inhibition of 47 to 53%.
O=C(O)c1n[nH]c2ccccc12 gave an inhibition of 35 to 36%.
Nc1nnc(SCc2ccc([N+](=O)[O-])cc2)[nH]1 showed an inhibition of 42 to 45%.
Work on NC(=O)CSc1n[nH]c(-c2ccco2)n1 yielded an inhibition of 1 to 50%.
In the case of c1ccc(-c2nn[nH]n2)nc1, the inhibition is reported as 44 to 56%.
Compound O=C(O)c1nc(C2CC2)n2ccccc12 has an inhibition of 40 to 68%.
With c1ccc(-c2n[nH]c(-c3ccccn3)n2)cc1 the inhibition was 6 to 23%.
O=C(O)c1ccc(COc2ccc3ccc(=O)oc3c2)o1 showed an inhibition of 14 to 21%.
Compound O=C(O)CC(Sc1nnc[nH]1)c1ccc(Cl)cc1 (stereo not given) has an inhibition of 54 to 55%.
Compound Nc1nnc(SCC(=O)Nc2ccc(Cl)cc2)[nH]1 has an inhibition of 19 to 38%.
For Nc1nnc(SCC(=O)c2ccc(O)cc2O)[nH]1, the inhibition was 2 to 19%.
Compound CCc1nnc(SCC(=O)c2ccc([N+](=O)[O-])cc2)[nH]1 has an inhibition of 75 to 81%.
Work on O=C(NCc1ccco1)c1ccc2nc(O)c(O)nc2c1 yielded an inhibition of 35 to 39%.
With c1ccc(-c2cc[nH]n2)nc1 the inhibition was 2 to 52%.
In the case of Cc1ccc(OCc2ccc(C(=O)O)o2)cc1, the inhibition is reported as 1 to 22%.
CC(C)N1CC(=O)C(c2nc3ccccc3[nH]2)=C1N gave an inhibition of 25 to 26%.
Compound COc1ccccc1NC(=O)CSc1nc[nH]n1 has an inhibition of 19 to 52%.
In the case of O=C(O)c1ccc(CS(=O)(=O)c2ccccc2)o1, the inhibition is reported as 16 to 27%.
With COc1ccc(C(=O)CSc2n[nH]c(N)n2)cc1 the inhibition was 32 to 58%.
c1ccc(CSc2n[nH]c(-c3ccco3)n2)cc1 gave an inhibition of 13 to 16%.
Work on Nc1nnc(SCCCc2ccccc2)[nH]1 yielded an inhibition of 18 to 37%.
CCc1ccc(C(=O)CSc2nnc(CC)[nH]2)cc1 gave an inhibition of 9 to 47%.
Work on COc1ccc(-c2nnc3c(N)cccn23)cc1 yielded an inhibition of 13 to 23%.
With O=C(O)c1cccnc1-c1ncccc1C(=O)O the inhibition was 13 to 49%.
CCc1n[nH]c(SCC(=O)c2ccc(C)c(C)c2)n1 gave an inhibition of 5 to 38%.
Compound Nc1nnc(SCCCOc2ccc(Cl)cc2)[nH]1 has an inhibition of 22 to 32%.
With O=C(NCc1ccccn1)c1ccc2[nH]c(=O)c(=O)[nH]c2c1 the inhibition was 36 to 40%.
With Cc1cc(OC(C)C(=O)NN)cc(C)c1Cl (stereo not given) the inhibition was 31 to 69%.
Compound O=c1[nH]c2cccc3c2n(c1=O)CCO3 has an inhibition of 24 to 32%.
For NC(=O)CSc1nnc(-c2ccccc2)[nH]1, the inhibition was 22 to 45%.
In the case of CCCCCCSc1nnc(N)[nH]1, the inhibition is reported as 1 to 3%.
Cc1ccc(-c2ccc(C(=O)O)s2)cc1 gave an inhibition of 4 to 18%.
CC(C)CC(N)c1nnc2ccccn12 (stereo not given) showed an inhibition of 22 to 61%.
Cc1cc(C)cc(OCCSc2nnc(N)[nH]2)c1 gave an inhibition of 38 to 39%.
Compound Cc1ccc(S(=O)(=O)c2ccc(C(=O)O)s2)cc1 has an inhibition of 10 to 67%.
CCc1ccc(NC(=O)CSc2nnc[nH]2)cc1 gave an inhibition of 18 to 60%.
Nc1n[nH]c(SCCOc2ccccc2)n1 gave an inhibition of 28 to 29%.
In the case of Nc1cc(-c2ccccn2)n[nH]1, the inhibition is reported as 1 to 45%.
Work on Nc1nnc(SCC(=O)OCCOc2ccccc2)[nH]1 yielded an inhibition of 47 to 56%.
Work on Cc1cccc2nc(C(=O)O)cn12 yielded an inhibition of 38 to 58%.
CC(=O)c1c(Nc2ccc(F)cc2)oc(C)cc1=O showed an inhibition of 23 to 58%.
For CCc1nnc(SCC(=O)c2ccccc2)[nH]1, the inhibition was 1 to 40%.
In the case of CCCCCn1cnc2sc(C(=O)O)c(C)c2c1=O, the inhibition is reported as 34 to 57%.
O=C(O)c1ccc(S(=O)(=O)c2ccc(Cl)cc2)o1 showed an inhibition of 41 to 68%.
CCOC(=O)c1cccc(CSc2nnc(N)[nH]2)c1 showed an inhibition of 47 to 59%.
Work on Nc1n[nH]c(SCC(=O)c2cccc([N+](=O)[O-])c2)n1 yielded an inhibition of 8 to 49%.
In the case of Nc1n[nH]c(SCc2c(Cl)cccc2Cl)n1, the inhibition is reported as 5 to 17%.
O=C(O)c1cc(=O)c2ccccc2[nH]1 showed an inhibition of 7 to 59%.
Work on O=C(O)c1ccc(S(=O)(=O)N2CCOCC2)o1 yielded an inhibition of 8 to 67%.
C#CCSc1nc2sc(C(=O)O)c(C)c2c(=O)[nH]1 gave an inhibition of 9 to 58%.
Work on Cc1n[nH]c(O)c1C1=NCCCCC1 yielded an inhibition of 4 to 65%.
O=C(O)C1=NN(c2ccccc2)C(=O)CC1 gave an inhibition of 14 to 39%.
Cc1cc(C(=O)O)n[nH]1 gave an inhibition of 34 to 42%.
Compound NNC(=O)C(=O)Nc1ccccc1C(=O)O has an inhibition of 11 to 63%.
O=C(O)c1c(-c2ccccc2)c(-c2ccccc2)n[nH]c1=O showed an inhibition of 33 to 71%.
CSc1cc(C(=O)O)nc(-c2ccccn2)c1 gave an inhibition of 36 to 68%.
With O=C(O)C1CCCN1C(=O)c1ccco1 (stereo not given) the inhibition was 7 to 9%.
Cc1c(C(=O)O)sc2ncn(C3CCCCC3)c(=O)c12 gave an inhibition of 17 to 26%.
Work on CC(C)(C)c1ccc(OCCSc2nnc(N)[nH]2)cc1 yielded an inhibition of 25 to 28%.
Work on Cc1ccccc1-c1nnc(C(C)N)o1 (stereo not given) yielded an inhibition of 2 to 39%.
Work on CCc1nnc(SCC(=O)c2ccc(C(C)C)cc2)[nH]1 yielded an inhibition of 9 to 44%.
Cc1ccc(-n2nnc(C(=O)O)c2C2CC2)cc1 showed an inhibition of 1 to 44%.
Sc1n[nH]c(-c2csc3c2CCCC3)n1 showed an inhibition of 45 to 49%.
Work on Cc1ccc(C2NC(C(=O)O)CS2)cc1 (stereo not given) yielded an inhibition of 1 to 74%.
With CCc1nnc(SCC(=O)c2ccc(C)cc2C)[nH]1 the inhibition was 14 to 45%.
NNC(=O)c1ccc(-c2ccc(Cl)cc2)o1 showed an inhibition of 10 to 41%.
O=C(O)c1ccc(S(=O)(=O)c2ccccc2)o1 showed an inhibition of 18 to 49%.
For COc1ccc(C(=O)CSc2nnc(C)[nH]2)cc1C, the inhibition was 16 to 56%.
With O=C(O)c1cnccn1 the inhibition was 42 to 45%.
Nc1nnc(SCCN2CCCCC2)[nH]1 showed an inhibition of 1 to 34%.
With Cc1c(C(=O)O)sc2ncn(C(C)C)c(=O)c12 the inhibition was 5 to 19%.
COc1cccc(-c2cc(C(=O)O)no2)c1 gave an inhibition of 31 to 35%.
With CCOC(=O)CSc1nnc(N)[nH]1 the inhibition was 18 to 34%.
O=C(O)c1cnc(-c2cccc(Cl)c2)o1 showed an inhibition of 1 to 37%.
For Cc1cccc(-c2nnc(C(C)N)o2)c1 (stereo not given), the inhibition was 1 to 43%.
Compound Cc1ccc(OCCCCSc2nnc(N)[nH]2)cc1 has an inhibition of 45 to 65%.
Compound CC(C)CCNC(=O)c1ccc2[nH]c(=O)c(=O)[nH]c2c1 has an inhibition of 49 to 54%.
Compound COc1cccc(-c2nnc(-c3ccccc3N)[nH]2)c1 has an inhibition of 1 to 19%.
Cc1ccc(C(=O)CSc2nnc(N)[nH]2)cc1 gave an inhibition of 17 to 52%.
Cc1cc(C)n2c(C(N)CC(C)C)nnc2n1 (stereo not given) showed an inhibition of 6 to 23%.
Nc1n[nH]c(SCCN2C(=O)c3ccccc3C2=O)n1 showed an inhibition of 45 to 50%.
Cc1ccc(-c2noc(-c3ccccc3N)n2)cc1 gave an inhibition of 2 to 52%.
In the case of Cc1c(C(=O)O)sc2ncn(CC3CCCO3)c(=O)c12 (stereo not given), the inhibition is reported as 10 to 24%.
For c1ccn2c(C3CCCNC3)nnc2c1 (stereo not given), the inhibition was 2 to 47%.
In the case of O=C1CCCN1c1ccc(S(=O)(=O)Nc2cccc3cccnc23)cc1, the inhibition is reported as 5 to 22%.
In the case of CCc1ccc(OCCCSc2nnc(N)[nH]2)cc1, the inhibition is reported as 25 to 31%.
Work on Cc1ccc(-c2nnc(C(C)N)o2)cc1 (stereo not given) yielded an inhibition of 21 to 49%.
Work on Cc1nnc(SCC(=O)c2cccc3ccccc23)[nH]1 yielded an inhibition of 38 to 67%.
Cc1ccc(SCc2ccc(C(=O)O)o2)cc1 gave an inhibition of 4 to 9%.
For S=c1nc(-c2ccccn2)cc[nH]1, the inhibition was 32 to 75%.
Work on Cc1nnc(SCC(=O)N2CCCc3ccccc32)[nH]1 yielded an inhibition of 43 to 44%.
With Cc1nnc(SCC(=O)c2ccc(C)c(C)c2)[nH]1 the inhibition was 10 to 24%.
With Cc1ccc(-n2nnc(C(=O)O)c2C)cc1C the inhibition was 41%.
For Cc1c(C(=O)O)sc2nc[nH]c(=O)c12, the inhibition was 44 to 51%.
Compound C1CCc2nnc(-c3nnc4n3CCCCC4)n2CC1 has an inhibition of 1 to 60%.
N#CC1=C(c2ccccc2)CSC(c2ccccn2)=NC1=N gave an inhibition of 2 to 20%.
With c1ccc(-c2nc3ccccc3o2)nc1 the inhibition was 1 to 46%.
Work on CC(Sc1nnc(N)[nH]1)C(=O)OC1CCCCC1 (stereo not given) yielded an inhibition of 46 to 54%.
CCc1nnc(SCC(=O)c2ccc(C)cc2)[nH]1 gave an inhibition of 11 to 14%.
With Cc1nc2ccccc2n1Cc1ccc(C(=O)O)o1 the inhibition was 10 to 21%.
Compound O=C(CSc1nnc[nH]1)c1cccc2ccccc12 has an inhibition of 1 to 39%.
With N#Cc1ccccc1CSc1nnc(N)[nH]1 the inhibition was 27 to 28%.
With O=C(O)c1ccc(-c2cc(Cl)ccc2Cl)s1 the inhibition was 1 to 80%.
In the case of COC(=O)CSc1n[nH]c(-c2ccncc2)n1, the inhibition is reported as 1 to 39%.
Cc1cc(C)n(-c2ccc(Cl)c(C(=O)O)n2)n1 gave an inhibition of 15 to 77%.
Cc1nnc(CN)o1 gave an inhibition of 13 to 32%.
Compound CCc1n[nH]c(SCC(=O)NCCc2ccccc2)n1 has an inhibition of 1 to 15%.
O=C(CSc1nnc[nH]1)Nc1ccccc1 gave an inhibition of 2 to 60%.
For O=C(O)c1ccc(CSc2nnc[nH]2)o1, the inhibition was 16 to 21%.
Work on O=C(O)c1cc(-c2ccccn2)nc2ccc(F)cc12 yielded an inhibition of 29 to 61%.
Work on O=C(O)c1cc(C2CC2)on1 yielded an inhibition of 28 to 30%.
CCCCOC(=O)CSc1nnc(N)[nH]1 showed an inhibition of 39 to 62%.
